Reference: ChEMBL document CHEMBL1143122, “Novel analogs of D-e-MAPP and B13. Part 1: synthesis and evaluation as potential anticancer agents” (Bioorg Med Chem, 2008)

Experiments:
Malme-3M = test: Antiproliferative activity against human MALME3M cells after 48 hrs; assay type: functional
Method in brief: (§1)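 NCI 60-cell screen. Cells were grown in RPMI 1640 with 5% FBS and 2 mM L-glutamine, then plated at 5,000–40,000 cells/well according to doubling time and preincubated for 24 h at 37 °C in 5% CO2. Compounds were dissolved in DMSO at 400× the top final concentration and tested at five 10-fold dilutions from 10−4 to 10−8 M for 48 h. Growth was read spectrophotometrically; GI50 is 50% net protein reduction.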

M14 = test: Antiproliferative activity against human M14 cells after 48 hrs; assay type: functional; details: M14, 48 h; method in brief: as §1
SK-MEL-5 = test: Antiproliferative activity against human SKMEL5 cells after 48 hrs; assay type: functional; details: SK-MEL-5, 48 h, read-out: Log LC50 (the source's name) (converted); method in brief: as §1
IGROV-1 = test: Antiproliferative activity against human IGROV1 cells after 48 hrs; assay type: functional; details: IGROV-1, 48 h, read-out: Log TGI (converted); method in brief: as §1
OVCAR-3 = test: Antiproliferative activity against human OVCAR-3 cells after 48 hrs; assay type: functional; details: OVCAR-3, 48 h; method in brief: as §1
OVCAR-4 = test: Antiproliferative activity against human OVCAR4 cells after 48 hrs; assay type: functional; details: OVCAR-4, 48 h; method in brief: as §1
786-0 = test: Antiproliferative activity against human 786-0 cells after 48 hrs; assay type: functional; details: 786-0, 48 h; method in brief: as §1
A498 = test: Antiproliferative activity against human A498 cells after 48 hrs; assay type: functional; details: A498, 48 h, read-out: Log TGI (converted); method in brief: as §1
ACHN = test: Antiproliferative activity against human ACHN cells after 48 hrs; assay type: functional; method in brief: as §1
RXF 393 = test: Antiproliferative activity against human RXF393 cells after 48 hrs; assay type: functional; details: RXF 393, 48 h; method in brief: as §1
SN12C = test: Antiproliferative activity against human SN12C cells after 48 hrs; assay type: functional; method in brief: as §1
TK-10 = test: Antiproliferative activity against human TK10 cells after 48 hrs; assay type: functional; details: TK-10, 48 h
Method in brief: (§2)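 NCI 60-cell-line screen. Lines grown in RPMI 1640 with 5% fetal bovine serum and 2 mM L-glutamine, plated at 5,000–40,000 cells/well according to doubling time, left 24 h at 37 °C in 5% CO2. Drug stocks in DMSO at 400-fold the top final concentration. Five 10-fold dilutions, 10−4 to 10−8 M, incubated 48 h. Growth read spectrophotometrically as net protein; GI50 taken as 50% reduction.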

PC-3 = test: Antiproliferative activity against human PC3 cells after 48 hrs; assay type: functional; details: PC-3, 48 h; method in brief: as §1
[1] = Antiproliferative activity against human NCI-ADR-RES cells after 48 hrs; assay type: functional; method in brief: as §1
Hs-578T = test: Antiproliferative activity against human HS578T cells after 48 hrs; assay type: functional; method in brief: as §1
NCI-H226 = test: Antiproliferative activity against human NCI-H226 cells after 48 hrs; assay type: functional; details: NCI-H226, 48 h; method in brief: as §1
NCI-H23 = test: Antiproliferative activity against human NCI-H23 cells after 48 hrs; assay type: functional; details: NCI-H23, 48 h; method in brief: as §1
NCI-H522 = test: Antiproliferative activity against human NCI-H522 cells after 48 hrs; assay type: functional; details: NCI-H522, 48 h; method in brief: as §1
COLO 205 = test: Antiproliferative activity against human COLO205 cells after 48 hrs; assay type: functional; details: COLO 205, 48 h; method in brief: as §1
HCC 2998 = test: Antiproliferative activity against human HCC2998 cells after 48 hrs; assay type: functional; details: HCC 2998, 48 h; method in brief: as §1
HCT-116 = test: Antiproliferative activity against human HCT116 cells after 48 hrs; assay type: functional; details: HCT-116, 48 h; method in brief: as §1
HT-29 = test: Antiproliferative activity against human HT29 cells after 48 hrs; assay type: functional; details: HT-29, 48 h; method in brief: as §1
KM12 = test: Antiproliferative activity against human KM12 cells after 48 hrs; assay type: functional; details: for CC50: read-out: Log LC50 (the source's name) (converted); method in brief: as §1
SW-620 = test: Antiproliferative activity against human SW620 cells after 48 hrs; assay type: functional; details: SW-620, 48 h; method in brief: as §2
SF-295 = test: Antiproliferative activity against human SF295 cells after 48 hrs; assay type: functional; details: SF-295, 48 h; method in brief: as §1
SF-539 = test: Antiproliferative activity against human SF539 cells after 48 hrs; assay type: functional; details: SF-539, 48 h; method in brief: as §1
SNB-19 = test: Antiproliferative activity against human SNB19 cells after 48 hrs; assay type: functional; details: SNB-19, 48 h; method in brief: as §1
CCRF-CEM = test: Antiproliferative activity against human CCRF-CEM cells after 48 hrs; assay type: functional; method in brief: as §1
[2] = Antiproliferative activity against human HL60(TB) cells after 48 hrs; assay type: functional, HL-60(TB); details: HL-60, 48 h
Method in brief: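 NCI 60-line panel screen: cells grown in RPMI 1640 with 5% fetal bovine serum and 2 mM L-glutamine, plated at 5,000–40,000 cells/well by doubling time, and preincubated 24 h at 37 °C in 5% CO2. Drugs were solubilised in DMSO at 400-fold the final maximum and tested at five 10-fold dilutions from 10−4 to 10−8 M for 48 h. Net protein was read spectrophotometrically, and the concentration giving 50% reduction was reported as log10 GI50.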

A549 = test: Antiproliferative activity against human A549 cells after 48 hrs; assay type: functional; details: A549, 48 h; method in brief: as §1
[3] = read-out: Log LC50 (the source's name) (converted)

SMILES: CCCCCCCCCCCCCCN[C@@H](C)[C@H](O)c1ccccc1
- GI50 (Malme-3M): 2.04 µM
- LC50 (Malme-3M): 6.46 µM
- TGI (Malme-3M; read-out: Log TGI (converted)): 3.63 µM
- GI50 (M14): 1.95 µM
- LC50 (M14): 6.31 µM
- TGI (M14; read-out: Log TGI (converted)): 3.55 µM
- CC50 (SK-MEL-5): > 100 µM
- TGI (IGROV-1): 3.55 µM
- GI50 (OVCAR-3): 1.66 µM
- TGI (OVCAR-3; read-out: Log TGI (converted)): 3.16 µM
- GI50 (OVCAR-4): 2 µM
- LC50 (OVCAR-4): 3.72 µM
- TGI (OVCAR-4; read-out: Log TGI (converted)): 6.92 µM
- GI50 (786-0): 1.58 µM
- CC50 (786-0; [3]): 5.89 µM
- TGI (786-0; read-out: Log TGI (converted)): 3.09 µM
- TGI (A498): 10 µM
- GI50 (ACHN): 1.78 µM
- CC50 (ACHN; [3]): 6.03 µM
- TGI (ACHN; read-out: Log TGI (converted)): 3.31 µM
- GI50 (RXF 393): 1.66 µM
- CC50 (RXF 393; [3]): 6.03 µM
- TGI (RXF 393; read-out: Log TGI (converted)): 3.16 µM
- GI50 (SN12C): 1.82 µM
- LC50 (50% net cell kill) (SN12C): 6.76 µM
- TGI (SN12C; read-out: Log TGI (converted)): 3.47 µM
- GI50 (TK-10): 2 µM
- CC50 (TK-10; [3]): 6.17 µM
- TGI (TK-10; read-out: Log TGI (converted)): 3.47 µM
- GI50 (PC-3): 2.04 µM
- TGI (PC-3; read-out: Log TGI (converted)): 3.72 µM
- GI50 [1]: 1.7 µM
- TGI ([1]; read-out: Log TGI (converted)): 3.39 µM
- GI50 (Hs-578T): 2.19 µM
- LC50 (Hs-578T): > 100 µM
- TGI (Hs-578T; read-out: Log TGI (converted)): 5.5 µM
- GI50 (NCI-H226): 1.95 µM
- TGI (NCI-H226; read-out: Log TGI (converted)): 3.8 µM
- GI50 (NCI-H23): 1.82 µM
- CC50 (NCI-H23; [3]): 6.76 µM
- TGI (NCI-H23; read-out: Log TGI (converted)): 3.55 µM
- GI50 (NCI-H522): 2.04 µM
- CC50 (NCI-H522; [3]): 7.41 µM
- TGI (NCI-H522; read-out: Log TGI (converted)): 3.89 µM
- GI50 (COLO 205): 1.74 µM
- CC50 (COLO 205; [3]): 6.17 µM
- TGI (COLO 205; read-out: Log TGI (converted)): 3.31 µM
- GI50 (HCC 2998): 1.82 µM
- CC50 (HCC 2998; [3]): 5.75 µM
- TGI (HCC 2998; read-out: Log TGI (converted)): 3.24 µM
- GI50 (HCT-116): 1.86 µM
- LC50 (HCT-116): 6.46 µM
- TGI (HCT-116; read-out: Log TGI (converted)): 3.47 µM
- GI50 (HT-29): 1.86 µM
- LC50 (HT-29): 6.76 µM
- TGI (HT-29; read-out: Log TGI (converted)): 3.55 µM
- GI50 (KM12; Homo sapiens, KM12, 48 h): 1.86 µM
- CC50 (KM12; Homo sapiens, KM12, 48 h): 6.31 µM
- CC50 (KM12): 5.62 µM
- GI50 (SW-620): 2.04 µM
- LC50 (concentration killing 50% of cells) (SW-620): > 100 µM
- GI50 (SF-295): 1.78 µM
- LC50 (SF-295): 6.46 µM
- TGI (SF-295; read-out: Log TGI (converted)): 3.39 µM
- GI50 (SF-539): 1.78 µM
- TGI (SF-539; read-out: Log TGI (converted)): 3.39 µM
- GI50 (SNB-19): 1.7 µM
- CC50 (SNB-19; [3]): 5.89 µM
- TGI (SNB-19; read-out: Log TGI (converted)): 3.16 µM
- GI50 (CCRF-CEM): 2.4 µM
- CC50 (CCRF-CEM; [3]): > 100 µM
- TGI (CCRF-CEM; read-out: Log TGI (converted)): 5.13 µM
- GI50 [2]: 2 µM
- LC50 [2]: 8.13 µM
- TGI ([2]; read-out: Log TGI (converted)): 3.98 µM
- GI50 (A549): 1.91 µM
- CC50 (A549; [3]): 7.08 µM
- TGI (A549; read-out: Log TGI (converted)): 3.63 µM
